Screening results from PubChem BioAssay.
Diaph inh CS: inhibits diaphorase or chemically oxidizes, flagging diaphorase assay artifacts; diaphorase resazurin-to-resorufin fluorescence, NADH, 16 min; bacterial (C. kluyveri) enzyme, not human; inhibition, % at 20 µM; hit rate 0.69% among 190,000; AID 1217;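 active means primary screen inhibition at 20 µM above a set limit, cut at about 50% in these data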;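 further: plate controls were DMSO with full reaction for no effect and wells lacking NADH for full effect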
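Benchmarks: positive control wells lacking NADH, neutral wells with DMSO only. System: bacterial diaphorase enzyme (C. kluyveri). Input: 0.14 U/mL diaphorase, enzyme working solution. Detection: resorufin fluorescence, excitation 544 nm, emission 590 nm. Times: 16-min room-temperature incubation before reading.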
G6PDH counter: counter-screen for G6PDH assay hits: L. mesenteroides G6PDH inhibition | inhibition, % at 5 µM | AID 1020 | hit rate 0.12% among 200,000 | Purified L. mesenteroides G6PDH, diaphorase/resazurin coupled fluorescence, 45 min; in the data active means inhibition above about 50%
Diaph act CS: activates diaphorase or chemically reduces, flagging diaphorase assay artifacts; activation factor at 20 µM; AID 1229; hit rate 0.005% among 190,000; Diaphorase/resazurin coupled assay, resorufin fluorescence, 16 min; stronger effect = higher value; 1 = vehicle wells, 0 = NADH-free wells;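 active means diaphorase activity raised at least twofold by the compound at 20 µM; inactive means activation factor below 2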
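Material: purified diaphorase enzyme from Clostridium kluyveri / Medium: HEPES pH 7.4 buffer with MgCl2 and Tween 20 / Schedule: enzyme reaction of 16 min at room temperature / Measured by: resorufin fluorescence, excitation 544 nm, emission 590 nm / Evaluation: rise in resorufin formation, marking diaphorase activation or chemical reduction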
HKDC1 inh: inhibitors of human hexokinase HKDC1; Q2TB90; recombinant HKDC1, G6PDH/diaphorase resazurin coupled fluorescence; inhibition, % at 20 µM; hit rate 0.16% among 340,000;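 active means inhibition above about 35% when tested at 20 µM, limit read from the data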;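 further: plate controls were DMSO wells with enzyme for no effect and DMSO wells lacking enzyme for full effect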
Target sequence (Q2TB90 whole entry, looked up): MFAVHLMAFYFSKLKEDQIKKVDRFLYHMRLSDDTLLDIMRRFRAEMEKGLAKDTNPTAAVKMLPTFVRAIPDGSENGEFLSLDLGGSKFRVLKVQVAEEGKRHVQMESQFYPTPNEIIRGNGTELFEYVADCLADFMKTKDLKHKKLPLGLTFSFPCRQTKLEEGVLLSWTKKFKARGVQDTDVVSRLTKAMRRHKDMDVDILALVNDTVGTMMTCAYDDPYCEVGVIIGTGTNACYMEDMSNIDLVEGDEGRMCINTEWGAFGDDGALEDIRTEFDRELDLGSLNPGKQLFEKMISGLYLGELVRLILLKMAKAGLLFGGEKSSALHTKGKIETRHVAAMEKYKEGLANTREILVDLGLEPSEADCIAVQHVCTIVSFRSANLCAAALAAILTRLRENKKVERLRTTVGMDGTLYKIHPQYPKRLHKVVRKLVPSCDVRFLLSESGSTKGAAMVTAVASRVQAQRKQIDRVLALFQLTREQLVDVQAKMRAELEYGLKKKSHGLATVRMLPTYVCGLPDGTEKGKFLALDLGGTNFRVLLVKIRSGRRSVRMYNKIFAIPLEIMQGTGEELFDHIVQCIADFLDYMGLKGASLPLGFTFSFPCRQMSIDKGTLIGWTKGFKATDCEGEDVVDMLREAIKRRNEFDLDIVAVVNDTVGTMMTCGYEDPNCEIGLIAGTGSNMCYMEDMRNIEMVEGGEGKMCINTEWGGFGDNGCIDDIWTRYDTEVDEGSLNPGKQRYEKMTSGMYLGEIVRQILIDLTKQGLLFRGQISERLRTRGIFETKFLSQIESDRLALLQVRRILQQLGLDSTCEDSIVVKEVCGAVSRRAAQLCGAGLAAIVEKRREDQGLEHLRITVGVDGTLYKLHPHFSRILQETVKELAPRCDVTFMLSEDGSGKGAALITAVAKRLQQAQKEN
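Material – in-house recombinant HK5 (HKDC1) enzyme · Quantity – HKDC1 at 5 µg/mL · Buffer or medium – pH 8.0 Tris buffer with 10 mM MgCl2 · Reagent – glucose with 1 mM ATP · Dosing – single 20 µM dose · Times – reaction time 90 min, room temperature, protected from light · Technique – resorufin fluorescence at 613 nm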
PfG6PD inh: PfG6PD (Plasmodium falciparum) enzyme inhibition. inhibition, % at 20 µM. AID 504690. PfGluPho enzyme, NADPH resazurin-diaphorase fluorescence. hit rate 0.78% among 350,000;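 active means inhibition reaching at least a set limit at 20 µM in the primary screen, cut at about 59% in these data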;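 further: 0% = DMSO wells with substrate and 100% = DMSO wells lacking glucose-6-phosphate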
PfGluPho conf: PfG6PD inhibition, single-dose confirmed; hit rate 34% among 2,400; shares compounds with PfG6PD inh; recombinant PfGluPho, NADPH-diaphorase-resazurin fluorescence; inhibition, % at 20 µM; AID 504753;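 active means inhibition of at least 50% at 20 µM in any single replicate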;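 further: 0% = DMSO with substrate and 100% = DMSO lacking glucose-6-phosphate substrate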
Diaph ctr 10uM: counter-screen for P. falciparum G6PD inhibitors: diaphorase inhibitors, oxidizers. shares compounds with PfG6PD inh. diaphorase-coupled resazurin reduction, fluorescence, NADPH 10 uM. inhibition, % at 20 µM. hit rate 39% among 820;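 active means average inhibition reaching 50% or more with the compound at 20 µM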;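 further: resorufin red fluorescence formed as diaphorase reduces resazurin using NADPH; 0% = DMSO with enzyme and 100% = DMSO without enzyme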
Diaph ctr 30uM: diaphorase inhibition or oxidation at 30 uM NADPH; shares compounds with PfG6PD inh; Diaphorase/resazurin coupled assay, resorufin fluorescence; inhibition, % at 20 µM; hit rate 29% among 820; AID 504863;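 active means inhibition averaging 50% or more, tested at 20 µM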;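 further: 0% = DMSO with enzyme and 100% = DMSO wells lacking diaphorase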
The depositor's hits bear a star. This is a sample that favours compounds with a hit; in the whole collection about 1.2% have one here.

How did CCOC(=O)c1c(C=O)c2sc(C)cc2n1C do in these assays?
Diaph inh CS: 15.0; G6PDH counter: -3.3; Diaph act CS: 0.8; HKDC1 inh: 4.5; PfG6PD inh: 0.6

How did CC(C)C1=CC(=Nc2ccc(S(N)(=O)=O)cc2)C=C(C(C)C)C1=O do in these assays?
HKDC1 inh: 16.9; PfG6PD inh: 75.6*; PfGluPho conf: 35.8

How did Cc1nc(NC(=O)c2ccc(Cl)cc2)sc1Cc1ccc2c(c1)OCO2 do in these assays?
Diaph inh CS: 20.0; G6PDH counter: 0.2; Diaph act CS: 0.8; HKDC1 inh: -12.9; PfG6PD inh: 59.6*; PfGluPho conf: 29.3

Results for O=C1CC(=O)N(CCNc2ncc(C(F)(F)F)cc2Cl)C(=O)N1 ?
Diaph inh CS: 14.8; G6PDH counter: -1.4; Diaph act CS: 0.9; HKDC1 inh: -2.6; PfG6PD inh: -22.3

How did C[C@H](NC(N)=O)C(=O)Nc1ccc(N2CCOCC2)c(S(=O)(=O)Nc2ccc(Cl)cc2)c1 do in these assays?
HKDC1 inh: -12.7; PfG6PD inh: 76.2*; PfGluPho conf: 58.5*; Diaph ctr 10uM: 2.3; Diaph ctr 30uM: -16.4

Results for Cc1[nH]n(-c2ccccc2)c(=O)c1N=Nc1ccc2c(c1)OCO2 ?
Diaph inh CS: 1.8; G6PDH counter: 2.5; Diaph act CS: 1; HKDC1 inh: -1.2; PfG6PD inh: 16.3

How did Cc1ccc(N2CC(C(=O)OCC(=O)c3ccc([N+](=O)[O-])cc3)CC2=O)cc1 (stereo unspecified) do in these assays?
HKDC1 inh: -1.5; PfG6PD inh: 60.2*; PfGluPho conf: 57.1*; Diaph ctr 10uM: -9.2; Diaph ctr 30uM: -1.9

What do the screens show for `S=C(c1ccc(-c2ccccc2Cl)o1)N1CCOCC1`?
Diaph inh CS: 24.3; G6PDH counter: 1.7; Diaph act CS: 0.8; HKDC1 inh: -7.3; PfG6PD inh: 61.6*; PfGluPho conf: 41.7

What do the screens show for `C[C@H](CO)N1C[C@H](C)[C@@H](CN(C)Cc2ccncc2)Oc2c(NC(=O)C3CC3)cccc2C1=O`?
HKDC1 inh: -6.1; PfG6PD inh: 0.5

Results for O=C(N/C(=C\c1ccc(Br)cc1)C(=O)N1CCOCC1)c1ccco1 ?
HKDC1 inh: -2.5; PfG6PD inh: -6.6

What do the screens show for `Cc1ccc(S(=O)(=O)N2CCOCC2)cc1NC(=O)CN1CCN(c2ccc(O)cc2)CC1`?
Diaph inh CS: 34.9; G6PDH counter: 3.1; Diaph act CS: 0.7; HKDC1 inh: -10.7; PfG6PD inh: 64.7*; PfGluPho conf: 22.8

What do the screens show for `Cc1ccc(-c2c(C(=O)N/N=C/c3ccsc3)nnn2-c2nonc2N)cc1`?
HKDC1 inh: 0.6; PfG6PD inh: 82.2*; PfGluPho conf: 54.1*; Diaph ctr 10uM: 46.0; Diaph ctr 30uM: 47.1

Results for Cc1ccnc(SCCn2c(N3CC(C)OC(C)C3)nc3c2c(=O)n(C)c(=O)n3C)n1 (stereo unspecified) ?
Diaph inh CS: 4.5; G6PDH counter: 0.5; Diaph act CS: 1; HKDC1 inh: -0.8; PfG6PD inh: -4.5

What do the screens show for `COc1cc(CNc2ccc3[nH]c(=O)[nH]c3c2)ccc1OCc1ccc(F)cc1`?
HKDC1 inh: 14.7; PfG6PD inh: 65.7*; PfGluPho conf: 38.7

What do the screens show for `Cc1sc2nc(CN3CCN(c4ccc(O)cc4)CC3)[nH]c(=O)c2c1C`?
HKDC1 inh: 13.5; PfG6PD inh: 79.3*; PfGluPho conf: 48.9

Results for O=C(CCc1ccc(O)c(O)c1)N/N=C/c1cc2c(cc1[N+](=O)[O-])OCO2 ?
HKDC1 inh: 16.9; PfG6PD inh: 68.3*; PfGluPho conf: 65.2*; Diaph ctr 10uM: 32.8; Diaph ctr 30uM: 16.7

Results for COc1ccc([N+](=O)[O-])cc1/C=N/NC(=O)CNC(=O)c1cccc(F)c1 ?
Diaph inh CS: 30.6; G6PDH counter: -11.3; Diaph act CS: 0.7; HKDC1 inh: -11.1; PfG6PD inh: 70.0*; PfGluPho conf: 22.0

Results for O=[N+]([O-])c1ccc(Sc2cccc3cccnc23)c([N+](=O)[O-])c1 ?
Diaph inh CS: 15.4; G6PDH counter: 21.6; Diaph act CS: 0.8; HKDC1 inh: -30.1; PfG6PD inh: 147.7*; PfGluPho conf: 99.0*; Diaph ctr 10uM: 70.7*; Diaph ctr 30uM: 60.8*

How did COc1ccc(CN(C)S(=O)(=O)c2nnc(NC(=O)c3cccc(OC)c3)s2)cc1 do in these assays?
HKDC1 inh: 11.0; PfG6PD inh: 95.6*; PfGluPho conf: 62.4*; Diaph ctr 10uM: 55.9*; Diaph ctr 30uM: 60.2*

What do the screens show for `COc1ccc([C@H]2C(C#N)=C([S-])N[C@](C)(O)[C@@H]2[n+]2ccccc2)cc1`?
HKDC1 inh: 6.4; PfG6PD inh: 69.3*; PfGluPho conf: 37.7

How did Cc1cc([N+](=O)[O-])nn1CCCC(=O)Nc1sc2c(c1C(N)=O)CCCC2 do in these assays?
Diaph inh CS: 8.3; G6PDH counter: -8.0; Diaph act CS: 0.9; HKDC1 inh: -13.6; PfG6PD inh: 67.0*; PfGluPho conf: 31.7

What do the screens show for `Cn1c(CO)cnc1-c1ccccc1`?
HKDC1 inh: -6.0; PfG6PD inh: -12.7

What do the screens show for `COc1ccccc1-n1c(SCC(=O)NCc2ccc3c(c2)OCO3)nc2cc([N+](=O)[O-])ccc21`?
Diaph inh CS: 47.2; G6PDH counter: 5.4; Diaph act CS: 0.5; HKDC1 inh: -9.1; PfG6PD inh: 95.2*; PfGluPho conf: 48.2

How did c1cc2c3c(cccc3c1)-c1cnccc1-2 do in these assays?
HKDC1 inh: -1.6; PfG6PD inh: 64.5*; PfGluPho conf: 31.6

How did COC(=O)c1c(-c2ccc(C(C)(C)C)cc2)csc1NC(=O)C1C2CCC(O2)C1C(=O)O (stereo unspecified) do in these assays?
Diaph inh CS: 9.3; G6PDH counter: -4.2; Diaph act CS: 0.9; HKDC1 inh: -17.4; PfG6PD inh: 69.5*; PfGluPho conf: 30.6

Results for COc1cccc(-c2c(C(=O)N/N=C/c3ccc(C)s3)nnn2-c2nonc2N)c1 ?
HKDC1 inh: 1.0; PfG6PD inh: 97.8*; PfGluPho conf: 49.5*; Diaph ctr 10uM: 65.3*; Diaph ctr 30uM: 42.4

How did CCOC(=O)c1c(C)n(-c2ccc(C)cc2)c2c(C(C(C)=O)C(=O)O)c(Br)c(O)c(O)c12 (stereo unspecified) do in these assays?
Diaph inh CS: 72.3*; G6PDH counter: 8.6; Diaph act CS: 0.3; HKDC1 inh: 11.0; PfG6PD inh: 104.9*; PfGluPho conf: 101.2*; Diaph ctr 10uM: 45.8; Diaph ctr 30uM: 25.7

How did CC(=O)N1CCC(C(=O)NC2CCCc3c2cnn3-c2cc(F)cc(F)c2)CC1 (stereo unspecified) do in these assays?
HKDC1 inh: 0.2; PfG6PD inh: -10.8
